Unmarked numbers belong to inactive results. The source made the active and inactive calls.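 How the source made its calls, unless noted: active means viability at or below 30% in both replicate assays; inconclusive means viability at or below 30% in just one of the two assays; inactive means the rest.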

The first assay can be described thus: HUVEC growth inhibition – cell-based, human, primary screen (AID 575).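 Further: 100% = median of untreated cell wells with 0.1% DMSO on each plate.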 As to conditions: HUVEC proliferation, CellTiter-Glo luminescence, 72 h; at 10 µM; hits give low values. The gist of the method:
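system = HUVEC primary cells | amount = 1250 cells/well | buffer or medium = supplemented EBM, 2% fetal bovine serum | dosing = single-point 10 µM, DMSO 0.1% final | times = 72 h compound incubation | detection = CTG luminescence | read-out = % viability relative to median vehicle-well signal on each plate | control set = vehicle and MePR control wells | format = collagen-coated 384-well format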
`CCOC(=O)c1sc(NC(=O)c2c(C)nn(Cc3ccccc3)c2C)cc1C`: the viability is 44.6%.

Regarding `Cc1nn(-c2nc3ccccc3s2)c(C)c1Oc1ccccc1O`, the viability is 20.3% (active).

Turning to `Cc1cc(C)c2c(n1)nn1c(N3CCN(c4ccccc4C)CC3)cc(C)nc21`, the viability is 92.4%.

For the compound `COc1ccc(-c2noc(CCC(=O)NCCCN3CCC(Cc4ccccc4)CC3)n2)cc1`, the viability is 33.1%.

With `Cc1[nH]nc(N=CC2=C(O)CC(C)(C)CC2=O)c1-c1ccc(Cl)cc1`, the viability was 79.4%.

In the case of `c1ccc2c(-c3nc(C4CCCCC4)no3)cc(-c3ccncc3)nc2c1`, the viability was 66.6%.

Turning to `CCCc1nc2ccccc2c(=O)n1NC(=O)c1c(O)c2cccc3c2n(c1=O)CCC3`, the viability was 83.5%.

As for `Cc1csc2ncc(C(=O)Nc3ccccc3Cl)c(=O)n12`, the viability is 66.8%.

Take `CN1CC=C2C(C#N)=C(N)C(C#N)(C#N)[C@H](c3cccc(Cl)c3)C2C1` (stereo partly drawn): the viability is 83%.

Consider `O=C(NC1CCc2ccccc21)C1CCN(S(=O)(=O)c2ccc(-n3cnnn3)cc2)CC1` (stereo not drawn), for which the viability was 96.4%.

For `N#CC(C(=O)C1CCCCC1)c1nc2ccccc2[nH]1` (stereo not drawn), the viability was 82%.

For the compound `Cc1nc2ccccc2c(=O)n1NC(=O)c1c(O)c2c(n(CC(C)C)c1=O)CCCC2`, the viability is 92%.

On to `COc1ccc(Br)cc1C1N2CC3(C)CN1CC(C)(C2)C3=O` (stereo not drawn), for which the viability is 97.1%.

Turning to `CCn1cc(C(=O)OCC(=O)OC2CC(C)CCC2C(C)C)c(=O)c2ccc(C)nc21` (stereo not drawn), the viability was 35.3%.

With `CCCNC(=O)c1c(N)n(-c2cc(OC)cc(OC)c2)c2nc3ccccc3nc12`, the viability is 38.6%.

In the case of `CCCc1cc(-c2n[nH]c(C)c2-c2ccc(C(=O)OCC)o2)c(O)cc1O`, the viability is 39.4%.

For the compound `N#CC1=C(N)n2c(s/c(=C\c3ccco3)c2=O)=C(C#N)C1c1ccco1` (stereo not drawn), the viability is 78.6%.

As to `CC1=C(C(=O)OC2CCCCC2)C(c2ccc(C)o2)C2=C(CC(C)(C)CC2=O)N1` (stereo not drawn), the viability is 50.5%.

`O=C(Nc1sc2c(c1C(=O)NCc1ccco1)CCCC2)c1ccc2c(c1)OCO2`: the viability is 78.7%.

`COc1ccc(CC(=O)NCc2cccs2)cc1`: the viability is 60.6%.

Take `COc1ccc(/C=N/n2cc(-c3ccc(OC)cc3)nc2N)cc1`: the viability was 82.5%.

Consider `CCn1c(CNc2ccc(OC)cc2)nnc1SCC(=O)c1ccc(OC)cc1`, for which the viability was 68.8%.

As to `Cc1ccccc1OCCCN1C(=O)C(=O)c2cccc(C)c21`, the viability was 77.7%.

For the compound `CCOC(=O)c1sc(NC(=O)CSc2n[nH]c(-c3ccccc3)n2)c(C#N)c1C`, the viability is 48.2%.

As to `CCSc1nnc(NC(=O)c2ccccn2)s1`, the viability was 18.4% (active).

With `CCOc1cccc(-n2nnnc2-c2ccc(OC)cc2)c1`, the viability is 49.9%.

Take `O=C(NCc1ccco1)c1cc2c(s1)CSC2`: the viability was 82.8%.

In the case of `CC(=O)c1ccccc1Oc1nc(CN2CCOCC2)nc2scc(-c3cccs3)c12`, the viability was 73.3%.

For the compound `C=CCn1c(N)c(C(=O)OC(C)(C)C)c2nc3ccccc3nc21`, the viability is 70.5%.

As to `CCOC(=O)c1sc(Nc2nc3c(OC)cccc3s2)nc1C`, the viability is 63.3%.

For `COc1ccc(N2CCN(Cc3cc(=O)oc4cc(C)c(Cl)c(C)c34)CC2)cc1`, the viability is 84.1%.

As for `O=C(c1cc(-c2ccco2)nn1-c1cccc(Cl)c1)N1CCCCC1`, the viability was 95%.

`CCOC(=O)c1sc2nc(N3CCCC3)c3c(c2c1N)CC(C)(C)OC3`: the viability was 58.8%.

For the compound `CCC(Sc1nc2n[nH]c(C)c2c(=N)n1-c1cc(Cl)ccc1C)C(=O)N1CCOCC1` (stereo not drawn), the viability is 71.2%.

Turning to `O=C(Nc1ccc(F)cc1)N(Cc1ccco1)Cc1cc2cc3c(cc2[nH]c1=O)OCO3`, the viability was 58.7%.

Turning to `N#CC1=C(SCC(=O)NC23CC4CC(CC(C4)C2)C3)NC(=O)C(C#N)C12CCCCC2` (stereo not drawn), the viability was 54.1%.

Take `CCOC(=O)c1nnc2cc(-c3ccc(Br)cc3)nn2c1C`: the viability was 70.3%.

With `CCOC(=O)c1c(NC(=O)Cn2c(C)nc3ccccc32)sc2c1CCC2`, the viability was 63%.

In the case of `COc1ccc(C2=NOC(C(=O)Nc3cc(Br)ccc3O)C2)cc1OC` (stereo not drawn), the viability was 56.4%.

The nature of another assay: reversal of MRP1-mediated doxorubicin resistance, pilot screen, H69AR cells, doxorubicin co-treatment (AID 601;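 active means viability loss from added drug above about 55%, and viability with drug at most 40%, in both replicates, limit read from the data, passing the limit was not always enough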). As to conditions: H69AR cells + 2 uM doxorubicin, CellTiter-Glo, 72 h; at 10 µM; hits give high values.
Take `CCOC(=O)c1sc(NC(=O)c2c(C)nn(Cc3ccccc3)c2C)cc1C`: the differential viability (reversal) is -8.76%.

In the case of `Cc1nn(-c2nc3ccccc3s2)c(C)c1Oc1ccccc1O`, the differential viability (reversal) is -6.93%.

For the compound `Cc1cc(C)c2c(n1)nn1c(N3CCN(c4ccccc4C)CC3)cc(C)nc21`, the differential viability (reversal) was -0.53%.

`COc1ccc(-c2noc(CCC(=O)NCCCN3CCC(Cc4ccccc4)CC3)n2)cc1`: the differential viability (reversal) is -1.48%.

Take `Cc1[nH]nc(N=CC2=C(O)CC(C)(C)CC2=O)c1-c1ccc(Cl)cc1`: the differential viability (reversal) is 1.14%.

For the compound `c1ccc2c(-c3nc(C4CCCCC4)no3)cc(-c3ccncc3)nc2c1`, the differential viability (reversal) was -5.85%.

On to `CCCc1nc2ccccc2c(=O)n1NC(=O)c1c(O)c2cccc3c2n(c1=O)CCC3`, for which the differential viability (reversal) was -6.06%.

As for `Cc1csc2ncc(C(=O)Nc3ccccc3Cl)c(=O)n12`, the differential viability (reversal) was 3.82%.

As to `CN1CC=C2C(C#N)=C(N)C(C#N)(C#N)[C@H](c3cccc(Cl)c3)C2C1` (stereo partly drawn), the differential viability (reversal) is 32.6%.

On to `O=C(NC1CCc2ccccc21)C1CCN(S(=O)(=O)c2ccc(-n3cnnn3)cc2)CC1` (stereo not drawn), for which the differential viability (reversal) is -8.48%.

In the case of `N#CC(C(=O)C1CCCCC1)c1nc2ccccc2[nH]1` (stereo not drawn), the differential viability (reversal) is -19.9%.

In the case of `Cc1nc2ccccc2c(=O)n1NC(=O)c1c(O)c2c(n(CC(C)C)c1=O)CCCC2`, the differential viability (reversal) was -17.2%.

Turning to `COc1ccc(Br)cc1C1N2CC3(C)CN1CC(C)(C2)C3=O` (stereo not drawn), the differential viability (reversal) was -33%.

`CCn1cc(C(=O)OCC(=O)OC2CC(C)CCC2C(C)C)c(=O)c2ccc(C)nc21` (stereo not drawn): the differential viability (reversal) was -1.67%.

`CCCNC(=O)c1c(N)n(-c2cc(OC)cc(OC)c2)c2nc3ccccc3nc12`: the differential viability (reversal) was -9.04%.

Take `CCCc1cc(-c2n[nH]c(C)c2-c2ccc(C(=O)OCC)o2)c(O)cc1O`: the differential viability (reversal) is -10.2%.

Consider `N#CC1=C(N)n2c(s/c(=C\c3ccco3)c2=O)=C(C#N)C1c1ccco1` (stereo not drawn), for which the differential viability (reversal) is -10.7%.

Take `CC1=C(C(=O)OC2CCCCC2)C(c2ccc(C)o2)C2=C(CC(C)(C)CC2=O)N1` (stereo not drawn): the differential viability (reversal) is 13.1%.

Regarding `O=C(Nc1sc2c(c1C(=O)NCc1ccco1)CCCC2)c1ccc2c(c1)OCO2`, the differential viability (reversal) was -11.3%.

Turning to `COc1ccc(CC(=O)NCc2cccs2)cc1`, the differential viability (reversal) is -17.3%.

On to `COc1ccc(/C=N/n2cc(-c3ccc(OC)cc3)nc2N)cc1`, for which the differential viability (reversal) was -10.3%.

Regarding `CCn1c(CNc2ccc(OC)cc2)nnc1SCC(=O)c1ccc(OC)cc1`, the differential viability (reversal) is -14.7%.

Regarding `Cc1ccccc1OCCCN1C(=O)C(=O)c2cccc(C)c21`, the differential viability (reversal) is -16.4%.

In the case of `CCOC(=O)c1sc(NC(=O)CSc2n[nH]c(-c3ccccc3)n2)c(C#N)c1C`, the differential viability (reversal) was 9.27%.

As for `CCSc1nnc(NC(=O)c2ccccn2)s1`, the differential viability (reversal) is -14%.

For `CCOc1cccc(-n2nnnc2-c2ccc(OC)cc2)c1`, the differential viability (reversal) is -47.9%.

For the compound `O=C(NCc1ccco1)c1cc2c(s1)CSC2`, the differential viability (reversal) is -26.3%.

Consider `CC(=O)c1ccccc1Oc1nc(CN2CCOCC2)nc2scc(-c3cccs3)c12`, for which the differential viability (reversal) is 32.8%.

As for `C=CCn1c(N)c(C(=O)OC(C)(C)C)c2nc3ccccc3nc21`, the differential viability (reversal) was -15.9%.

Consider `CCOC(=O)c1sc(Nc2nc3c(OC)cccc3s2)nc1C`, for which the differential viability (reversal) was -7.45%.

As to `COc1ccc(N2CCN(Cc3cc(=O)oc4cc(C)c(Cl)c(C)c34)CC2)cc1`, the differential viability (reversal) is -1.03%.

With `O=C(c1cc(-c2ccco2)nn1-c1cccc(Cl)c1)N1CCCCC1`, the differential viability (reversal) was -25.9%.

Consider `CCOC(=O)c1sc2nc(N3CCCC3)c3c(c2c1N)CC(C)(C)OC3`, for which the differential viability (reversal) was -12.8%.

As for `CCC(Sc1nc2n[nH]c(C)c2c(=N)n1-c1cc(Cl)ccc1C)C(=O)N1CCOCC1` (stereo not drawn), the differential viability (reversal) was 29.3%.

As for `O=C(Nc1ccc(F)cc1)N(Cc1ccco1)Cc1cc2cc3c(cc2[nH]c1=O)OCO3`, the differential viability (reversal) was 35.4%.

With `N#CC1=C(SCC(=O)NC23CC4CC(CC(C4)C2)C3)NC(=O)C(C#N)C12CCCCC2` (stereo not drawn), the differential viability (reversal) was -5.21%.

In the case of `CCOC(=O)c1nnc2cc(-c3ccc(Br)cc3)nn2c1C`, the differential viability (reversal) is 6.1%.

In the case of `CCOC(=O)c1c(NC(=O)Cn2c(C)nc3ccccc32)sc2c1CCC2`, the differential viability (reversal) was 3.14%.

As for `COc1ccc(C2=NOC(C(=O)Nc3cc(Br)ccc3O)C2)cc1OC` (stereo not drawn), the differential viability (reversal) is -10.5%.
